# Experiments:
# [1] = system: L1210; assay: Antitumor activity was determined against the ic implanted L1210 lymphoid leukemia in mice by percent increase in life span at 133 mg/kg (1,5,9qd treatment schedule) dosage; format: functional, Mus musculus
# In short: (§1)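 DBA/2J mice, groups of 6 (26-32 g), got 1 × 10^5 L1210 cells ic on day 0. Dosing was ip starting 24 h later, as a sonicated solution or suspension in 0.9% NaCl with 0.5% Tween-80, over a wide dose range. Mice were followed daily until death. Median survival T/C was taken from survivors per NCI protocols, and ILS = (T/C − 1) × 100. Active range means doses giving ILS ≥25%; optimal dose means greatest ILS.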
# [2] = system: P388; assay: Antitumor activity was determined against the ip implanted P388 leukemia in mice by range in survival days at 500 mg/kg (1 qd treatment schedule) dosage; Range is 35->45; settings: route intraperitoneal
# [3] = system: L1210; assay: Antitumor activity was determined against the ip implanted L1210 leukemia in mice by change in […] at 40 mg/kg (treatment of 1-5qd schedule) dosage; format: functional, Mus musculus; settings: route intraperitoneal
# In short: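 DBA/2J mice, 6 per group (wt 23-28 g), inoculated ip with 1×10^6 L1210 cells on day 0. Treatment was given ip in 0.9% NaCl with 0.5% Tween-80, starting 24 h later. Weight change was taken on day 8. Mice were observed daily until death or 45 days. Median survival T/C and %ILS = (T/C − 1) × 100 came from survivors per NCI protocols, and 45-day survivors were counted.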
# [4] = system: P388; assay: Antitumor activity was determined against the ip implanted P388 leukemia in mice by 45-day survivors in mice at 500 mg/kg (1 qd treatment schedule) dosage; format: functional, Mus musculus; settings: route intraperitoneal
# In short: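 DBA/2J mice, 23-33 g, in groups of 6, were inoculated ip with 1×10^6 P388 cells on day 0. Dosing was ip from 24 h on the stated schedules, in 0.9% NaCl with 0.5% Tween-80 (sonicated solution or suspension). Survival was followed daily until death or 45 days. Median T/C was calculated from survivors per NCI protocols, with ILS = (T/C − 1) × 100.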
# [5] = system: L1210; assay: Antitumor activity was determined against the ip implanted L1210 leukemia in mice by 45-day survivors in mice at 300 mg/kg (treatment of 1qd schedule) dosage; format: functional, Mus musculus; settings: route intraperitoneal
# In short: (§2)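 DBA/2J mice in groups of 6 (wt 23-28 g) were inoculated ip with 1×10^6 L1210 cells on day 0. Dosing was ip from 24 h, in 0.9% NaCl with 0.5% Tween-80 (conjugates sonicated), across a range of doses. Mice were observed daily until death or 45 days. Median T/C was computed from survivors per NCI protocols, and ILS = (T/C − 1)×100.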
# [6] = system: L1210; assay: Antitumor activity against ic implanted L1210 lymphoid leukemia in mice expressed as active dose range (1-5qd treatment schedule) required to produce increase in life span by >25% was determined; Range is 40-80; format: functional, Mus musculus; in short: as §1
# [7] = system: L1210; assay: Antitumor activity was determined against the ic implanted L1210 lymphoid leukemia in mice by range in survival days at 80 mg/kg (1-5qd treatment schedule) dosage; Range is 11-24; format: functional, Mus musculus
# [8] = system: L1210; assay: Antitumor activity was determined against the ic implanted L1210 lymphoid leukemia in mice by change in […] at 100 mg/kg (treatment of 1-5qd schedule) dosage; format: functional, Mus musculus
# In short: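 DBA/2J mice, 6 per group (wt 26-32 g), inoculated ic with 1×10^5 L1210 cells on day 0. Dosing ip began 24 h after inoculation, with a sonicated solution or suspension in 0.9% NaCl containing 0.5% Tween-80, given over a range of doses. Animals were followed daily until death. Body weight change, median survival T/C, and %ILS = (T/C − 1) × 100 were computed from survivors per NCI protocols.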
# [9] = system: L1210; assay: Antitumor activity was determined against the ip implanted L1210 leukemia in mice by percent median survival rate (treated/control) at 400 mg/kg (treatment of 1qd schedule) dosage; 27.5/7.0; format: functional, Mus musculus; settings: route intraperitoneal
# In short: (§3)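 DBA/2J mice, 23-28 g, in groups of 6, were inoculated ip with 1×10^6 L1210 cells on day 0. Dosing was ip starting 24 h later on the stated daily schedules. Conjugates were given as sonicated solutions and reference prodrugs as suspensions in 0.9% NaCl with 0.5% Tween-80. Mice were observed daily until death or 45 days. Median survival T/C was calculated from survivors per NCI protocols.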
# [10] = system: L1210; assay: Antitumor activity was determined against the ic implanted L1210 lymphoid leukemia in mice by percent increase in life span at 167 mg/kg (treatment of 1, 5, 9qd schedule) dosage; format: functional, Mus musculus; in short: as §1
# [11] = system: L1210; assay: Antitumor activity was determined against the ic implanted L1210 lymphoid leukemia in mice by median survival time at 167 mg/kg (treatment of 1, 5, 9qd schedule) dosage; 21.0/7.0
# [12] = system: L1210; assay: Antitumor activity was determined against the ic implanted L1210 lymphoid leukemia in mice by percent increase in life span at 500 mg/kg (treatment of 1qd schedule) dosage
# [13] = system: L1210; assay: Antitumor activity was determined against the ic implanted L1210 lymphoid leukemia in mice by median survival time at 100 mg/kg (treatment of 1-5qd schedule) dosage; 22.0/7.0
# [14] = system: P388; assay: Antitumor activity was determined against the ip implanted P388 leukemia in mice by range in survival days at 67 mg/kg (treatment of 1,5,9qd schedule) dosage; Range is 21-31; format: functional, Mus musculus; settings: route intraperitoneal
# [15] = system: P388; assay: Antitumor activity was determined against the ip implanted P388 leukemia in mice by percent median survival rate (treated/control) at 500 mg/kg (treatment of 1qd schedule) dosage; >45.0/11.0; format: functional, Mus musculus; settings: route intraperitoneal
# [16] = system: L1210; assay: Antitumor activity was determined against the ip implanted L1210 leukemia in mice by percent increase in life span at 100 mg/kg (treatment of 1-5qd schedule) dosage; format: functional, Mus musculus; settings: route intraperitoneal; in short: as §2
# [17] = system: L1210; assay: Antitumor activity was determined against the ip implanted L1210 leukemia in mice by range in survival days at 100 mg/kg (treatment of 1-5qd schedule) dosage; 18-32; format: functional, Mus musculus; settings: route intraperitoneal; in short: as §3
# [18] = system: L1210; assay: Antitumor activity against the ic implanted L1210 lymphoid leukemia in mice expressed as optimal dose (1-9qd treatment schedule) required to produce greatest increase in life span was determined; format: functional, Mus musculus; in short: as §1
# [19] = system: L1210; assay: Antitumor activity was determined against the ip implanted L1210 leukemia in mice by percent increase in life span at 200 mg/kg (treatment of 1-5qd schedule) dosage; format: functional, Mus musculus; settings: route intraperitoneal; in short: as §2
# [20] = system: P388; assay: Antitumor activity against ip implanted P388 leukemia in mice expressed as active dose range (1 qd treatment schedule) required to produce increase in life span by >25% was determined; Range is 100-600; format: functional, Mus musculus
# In short: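 P388 leukemia: 1 × 10^6 cells were given ip on day 0 to DBA/2J mice, groups of 6 (23-33 g). Treatment was ip from 24 h after inoculation, vehicle 0.9% NaCl with 0.5% Tween-80. Mice were observed daily until death or 45 days. Median survival T/C was calculated from survivors per NCI protocols, and ILS = (T/C − 1) × 100. Active range means doses giving ILS ≥25%; optimal dose means greatest ILS.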
compound,measurement,setting,value
CCCCCCCCCCCCCCCC(=O)OC[C@H](COP(=O)(O)OP(=O)(O)OC[C@H]1O[C@@H](n2ccc(N)nc2=O)[C@@H](O)[C@@H]1O)OC(=O)CCCCCCCCCCCCCCC,ILS,[1],150
same,Range,[2],35
same,Weight change,[3],-1.9 g mouse-1
same,Survivors,[4],4
same,Survivors,[5],1
same,Active dose range,[6],40 mg/kg/day
same,Range,[7],11
CCCCCCCCCCCCCCCCOCC(COP(=O)(O)OP(=O)(O)OC[C@H]1O[C@@H](n2ccc(N)nc2=O)[C@@H](O)[C@@H]1O)OC(=O)CCCCCCCCCCCCCCC (mixture of isomers),Weight change,[8],-2.03 g mouse-1
same,T/C,[9],27.5%
same,ILS,[10],200
same,median survival time,[11],21 days
same,ILS,[12],229
same,median survival time,[13],22 days
CCCCCCCCCCCCCCCCCCOCC(COP(=O)(O)OP(=O)(O)OC[C@H]1O[C@@H](n2ccc(N)nc2=O)[C@@H](O)[C@@H]1O)OC(=O)CCCCCCCCCCCCCCC (mixture of isomers),Range,[14],21
same,T/C,[15],>45%
same,ILS,[16],229
same,Range,[17],18
Nc1ccn([C@@H]2O[C@H](CO)[C@@H](O)[C@@H]2O)c(=O)n1 [CYTARABINE],Optimal dose,[18],100 mg
same,ILS,[19],143
same,Active dose range,[20],100 mg/kg/day
